Experimental data reported in ChEMBL document CHEMBL1221348, “1,2,3-triazole analogs of combretastatin A-4 as potential microtubule-binding agents” (Bioorg Med Chem, 2010).

Experiments:
K562 = assay: Cytotoxicity against human K562 cells after 5 days by MTT assay; type: functional, cell-based; settings: K562, 120 h
How it was run: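 K562 human chronic myelogenous leukemia cells were grown in antibiotic-free RPMI with 10% v/v FCS and plated at 40,000 cells/mL. Drug was dissolved in DMSO and serially diluted in medium, with a drug-free control. Plates were incubated 5 days at 37 °C in 5% CO2. MTT was added for 3 h and the formazan dissolved in DMSO. OD was read at 540 and 690 nm to derive the growth-inhibitory dose.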

Tubulin = Tubulin (Sus scrofa, UniProt P02554+P02550); assay: Inhibition of pig tubulin polymerization; type: protein assay
How it was run: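 Porcine brain tubulin (11 mg/mL stock) was used in Mes buffer (0.1 M Mes, 1 mM EGTA, 0.5 mM MgCl2, pH 6.6) with GTP (5 mM stock) and drug in DMSO. The plate was prechilled 30 min at 4 °C. Absorbance at 350 nm was recorded at ambient temperature for 60 min against buffer+drug blanks. IC50 was taken graphically as percent of untreated control assembly.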

IC50 (Tubulin) | SMILES | IC50 (K562)
– | COc1ccc(-n2cc(-c3cc(OC)c(OC)c(OC)c3)nn2)cc1 | > 10 µM
– | COc1ccc(-c2cn(Cc3cc(OC)c(OC)c(OC)c3)nn2)cc1[N+](=O)[O-] | > 10 µM
– | COc1ccc(-c2cn(Cc3cc(OC)c(OC)c(OC)c3)nn2)cc1N | > 10 µM
– | COc1ccc(-c2cnnn2Cc2cc(OC)c(OC)c(OC)c2)cc1O | 0.53 µM
– | COc1ccc(Cn2nncc2-c2cc(OC)c(OC)c(OC)c2)cc1O | 1.83 µM
– | COc1ccc(Cn2cc(-c3cc(OC)c(OC)c(OC)c3)nn2)cc1N | > 10 µM
– | COc1ccc(-c2cnnn2Cc2cc(OC)c(OC)c(OC)c2)cc1[N+](=O)[O-] | > 10 µM
– | COc1ccc(Cn2cc(-c3cc(OC)c(OC)c(OC)c3)nn2)cc1O | > 10 µM
– | COc1ccc(-c2cn(Cc3cc(OC)c(OC)c(OC)c3)nn2)cc1O | > 10 µM
– | COc1ccc(Cn2cc(-c3cc(OC)c(OC)c(OC)c3)nn2)cc1Br | > 10 µM
– | COc1ccc(-c2cn(-c3cc(OC)c(OC)c(OC)c3)nn2)cc1Br | > 10 µM
– | COc1ccc(-c2cn(Cc3cc(OC)c(OC)c(OC)c3)nn2)cc1 | > 10 µM
– | COc1ccc(Cn2cc(-c3cc(OC)c(OC)c(OC)c3)nn2)cc1 | > 10 µM
> 20 µM | COc1ccc(-n2cc(-c3cc(OC)c(OC)c(OC)c3)nn2)cc1O | 3.2 µM
– | COc1ccc(-n2cc(-c3cc(OC)c(OC)c(OC)c3)nn2)cc1N | > 10 µM
– | COc1ccc(-c2cnnn2Cc2cc(OC)c(OC)c(OC)c2)cc1Br | > 10 µM
> 20 µM | COc1ccc(-c2cn(-c3cc(OC)c(OC)c(OC)c3)nn2)cc1N | –
– | COc1ccc(-c2cnnn2Cc2cc(OC)c(OC)c(OC)c2)cc1 | 5.56 µM
– | COc1ccc(-c2cn(Cc3cc(OC)c(OC)c(OC)c3)nn2)cc1Br | > 10 µM
– | COc1ccc(Cn2nncc2-c2cc(OC)c(OC)c(OC)c2)cc1 | 8.66 µM
– | COc1ccc(-c2cn(-c3cc(OC)c(OC)c(OC)c3)nn2)cc1O | > 10 µM
– | COc1ccc(-n2cc(-c3cc(OC)c(OC)c(OC)c3)nn2)cc1Br | > 10 µM
– | COc1ccc(-c2cn(-c3cc(OC)c(OC)c(OC)c3)nn2)cc1 | > 10 µM
– | COc1ccc(-c2cn(-c3cc(OC)c(OC)c(OC)c3)nn2)cc1[N+](=O)[O-] | > 10 µM
> 20 µM | COc1ccc(Cn2nncc2-c2cc(OC)c(OC)c(OC)c2)cc1N | 0.73 µM
– | COc1ccc(Cn2cc(-c3cc(OC)c(OC)c(OC)c3)nn2)cc1[N+](=O)[O-] | > 10 µM
– | COc1ccc(-n2cc(-c3cc(OC)c(OC)c(OC)c3)nn2)cc1[N+](=O)[O-] | > 10 µM
> 20 µM | COc1ccc(-c2cnnn2Cc2cc(OC)c(OC)c(OC)c2)cc1N | 0.38 µM
– | COc1ccc(Cn2nncc2-c2cc(OC)c(OC)c(OC)c2)cc1[N+](=O)[O-] | > 10 µM
– | COc1ccc(Cn2nncc2-c2cc(OC)c(OC)c(OC)c2)cc1Br | > 10 µM
